Screening data: PubChem BioAssay, several laboratories
FLuc stim CS: affects firefly luciferase, flagging false hits in luciferase stimulation screens; ATPlite luciferase biochemical, luminescence, 10 min; 0 = ATP-free wells, 1 = DMSO control; activation factor at 10 µM; 200,000 tested, under 10 active; AID 1027;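 active = luciferase activation factor, scaled between plate controls, of at least 2 with compound at 10 µM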
Target sequence (P08659 whole entry, looked up): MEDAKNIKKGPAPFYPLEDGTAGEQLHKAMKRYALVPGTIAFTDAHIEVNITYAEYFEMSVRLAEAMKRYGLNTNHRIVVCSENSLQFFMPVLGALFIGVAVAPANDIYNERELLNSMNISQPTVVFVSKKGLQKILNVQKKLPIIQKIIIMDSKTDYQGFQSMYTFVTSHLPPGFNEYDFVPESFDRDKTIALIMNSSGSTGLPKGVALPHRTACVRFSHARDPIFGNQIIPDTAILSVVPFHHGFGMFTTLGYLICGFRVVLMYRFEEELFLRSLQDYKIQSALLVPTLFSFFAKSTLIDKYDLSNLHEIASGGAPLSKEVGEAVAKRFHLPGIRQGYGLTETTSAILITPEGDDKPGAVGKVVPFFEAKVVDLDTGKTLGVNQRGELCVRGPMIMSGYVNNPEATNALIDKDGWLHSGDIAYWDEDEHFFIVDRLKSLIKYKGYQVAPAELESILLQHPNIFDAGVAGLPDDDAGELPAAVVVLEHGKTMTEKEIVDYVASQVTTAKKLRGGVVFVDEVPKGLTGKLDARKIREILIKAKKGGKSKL
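Material: luciferase plus luciferin reagent, cell-free. Medium: PBS buffer for ATP. Also added: ATP substrate, dispensed from a 10.24 µM working solution in PBS. Doses: test compounds dosed from 2 mM stocks in 100% DMSO. Incubation: 10 min post-reagent at room temperature. Technique: light output (luminescence). Read-out basis: luminescence gain marking luciferase activators.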
FLuc inhib CS: inhibits firefly luciferase, flagging false hits in luciferase inhibition screens; inhibition, % at 10 µM; AID 1006; 200,000 tested, 1.5% active; ATPLite firefly luciferase biochemical luminescence, 10 min; P08659;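 active = inhibition above about 50% when tested at 10 µM, limit read from the data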
STAT1 act: STAT1 signaling activation; NIH 3T3 STAT1-luciferase reporter, IFN-gamma, luminescence; 100% = IFN-gamma alone, no compound; 200,000 tested, 2.6% active; activation (% of control), % at 5.5 µM;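 active = activation above the screen-wide mean activation plus 3 SD, cut at about 130% in these data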;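 note: raw ratio to IFN-gamma control signal so 100% means no change and 0% no light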
SDO1 yeast rescue: restores growth of sdo1-depleted yeast. S. cerevisiae sdo1-depleted JHY4D growth rescue, OD600 30 h; active compounds read high; pdr5 snq2 efflux-pump mutant strain. 140,000 tested, 0.21% active. z-score at 10 µM;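 active = z-score above 3 at both the 24 hr and the 30 hr optical density reads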;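 note: z-score against mean and SD of all compound wells on the same plate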
APP 5'UTR act: APP 5'UTR luciferase reporter activation | 190,000 tested, 1% active | AID 1276 | SH-SY5Y APP 5'UTR luciferase reporter, luminescence; zero percent = DMSO vehicle wells | activation, % at 2 µM;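 active = activation above a set limit, based on mean plus 3 SD of controls, cut at about 140% in these data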
NF-kB neuron act: raises NF-kB expression in human neuronal cells; NF-kB reporter expression; active compounds read high; fold change at 12.5 µM; 190,000 tested, 1.6% active; AID 1239; in the data active = fold change above about 3.3
The depositor's hits bear a star; x = not tested or not shown. In the library only some 4.3% were active in any assay of this set; here they are far more common.

SMILES	FLuc stim CS	FLuc inhib CS	STAT1 act	SDO1 yeast rescue	APP 5'UTR act	NF-kB neuron act
CCOc1ccccc1C(=O)N[C@H](C(=O)Nc1cc(S(=O)(=O)N(C)C)ccc1OC)C(C)C	1	-5	101	x	10	0.91
CC(COc1ccccc1)N1CCC(CO)(Cc2ccccc2)CC1 (stereo unspecified)	1.1	-8	94	x	27	4.4*
Cc1csc(=S)n1-c1ccccc1	1.1	-7	99	1.2	-5	1.1
COC(=O)c1ccc(COC(=O)c2[nH]c(C)c(C(C)=O)c2C)o1	1	3	79	-0.27	-1	0.88
O=C(Nc1ccc(F)cc1)/C(Cl)=C/c1ccccc1	0.5	48	150*	x	188*	7.3*
COc1cc(C=O)ccc1OCCCOc1ccccc1[N+](=O)[O-]	1	-2	130*	-1.2	1	2
COc1ccc(C(=O)Nc2cc(Cl)ccc2OC(=O)c2ccc(OC)cc2)cc1	1	-1	96	0.03	60	2.5
COc1ccc(-c2cc(-c3ccc(OC)c(OC)c3)n[nH]2)c(O)c1	0.9	8	97	-0.23	127	4*
O=C(CCSc1ccccc1)Nc1nnc(-c2cccs2)o1	1.1	-6	109	x	6	1.2
NC(=O)CN1CCOCCOCCN(CC(N)=O)CCOCCOCC1	1.1	-7	86	1.1	-1	1
COc1ccccc1-n1c(SCC(=O)NC2CCCCC2)nc2c(c1=O)SCC2	1.1	-7	92	-0.95	1	0.81
Cc1ccc(CSc2nnc3ccc(-c4ccncc4)nn23)cc1	1	3	93	x	-4	1.2
Nc1ccccc1C(=O)/C=C/c1ccc2c(c1)OCO2	0.4	62*	110	-0.45	129	7.2*
O=C1c2ccccc2NC(c2ccco2)N1/N=C/c1ccco1 (stereo unspecified)	1	-2	109	x	13	1.4
CCOC(=O)C1CCN(Cc2cn(C)nc2-c2ccc(Oc3ccccc3)cc2)CC1	1.1	-6	102	x	2	0.96
CCc1cc[n+](-c2nc3ccccc3nc2C(=C=[N-])C#N)cc1	1.1	-6	100	0.2	7	5*
CCNc1nc(C)c2cc(Br)c(=O)n(CC)c2n1	1	-3	139*	-0.47	-17	1.6
CCOc1cc(NS(=O)(=O)c2ccccc2)c(OCC)cc1NC(=O)c1ccco1	1.1	-6	105	0.25	-7	0.8
Cn1cc(/C=C2/SC(=O)N(c3ccccc3)C2=O)c2ccccc21	1	-2	132*	-1.3	-8	1.4
Cc1ccc(NC(=O)/C(=C/c2cccs2)NC(=O)c2ccco2)c(C)c1	1.1	-5	96	0.56	3	1.2
Oc1ccccc1-c1csc(-c2ccccc2)n1	0.7	34	131*	x	116	1.2
Cc1cc(C)c(C)c(S(=O)(=O)NCC(=O)Nc2sc3c(c2C(N)=O)CCCC3)c1C	1	-4	106	-0.57	-35	1.1
O=C(Nc1ccc2c(c1)OCO2)c1cnccn1	0.8	21	130*	x	39	2.2
Cc1cccc(OCC(=O)N/N=C\c2cccn2C)c1C	1	-1	101	x	3	0.99
c1cncc(-c2noc(-c3cccc4ccccc34)n2)c1	0.8	19	126	-1.1	-7	3
SMILES	FLuc stim CS	FLuc inhib CS	STAT1 act	SDO1 yeast rescue	APP 5'UTR act	NF-kB neuron act
CCN1C(=O)S/C(=C\c2ccc(N3CCOCC3)cc2C)C1=O	0.6	40	144*	0.69	34	1.4
O=C(O)c1cn(Cc2ccccn2)c(=O)c2ccccc12	1	2	109	x	152*	0.94
NC(=O)CSc1ccc(-c2ccc(F)cc2)nn1	1	1	102	x	29	1.2
O=C(Nc1cccc(O)c1)c1ccc(C(F)(F)F)cc1	0.4	57*	104	x	91	3.7*
Cc1c(-c2ccccc2)[n+](=O)c2c(n1[O-])CCCCC2	1	-4	103	0.68	-20	0.98
CCOC(=O)C1=C(CSc2nc(-c3ccccc3)ccc2C#N)OC(N)=C(C#N)C1c1cccnc1 (stereo unspecified)	1.1	-6	107	-1.5	43	3.8*
O=C(Nc1cnn(Cc2ccc(Cl)c(Cl)c2)c1)C12CC3CC(CC(C3)C1)C2	1.1	-8	99	-1.9	15	0.89
CN(C)c1ccc(NC(=O)c2ccc3nsnc3c2)cc1	0.6	37	144*	0.85	18	2.6
Cc1ccc(NC(=S)N2CCC(c3ccccc3)C2)c(Cl)c1 (stereo unspecified)	0.3	74*	93	x	190*	6.5*
COc1ccc(NC(=O)c2cc(C(C)C)on2)c(OC)c1	0.9	8	138*	0.92	53	2.6
COc1ccc(CNC(=O)CN(c2ccccc2)S(=O)(=O)N(C)C)cc1	1	0	96	x	22	0.95
Cc1nn2cc(-c3ccccc3)nc2[nH]c1=O	1.1	-8	104	-0.1	3	1.1
CCCn1c(NC(=O)c2ccccc2)nc2ccccc21	1	-4	102	-1.1	-5	0.99
Oc1ccc(-c2csc(Nc3ncccn3)n2)cc1O	0.5	53*	133*	x	-31	12*
Cc1ccc2oc(=O)c3cc(C(=O)Nc4cc(-c5cccc(F)c5)no4)sc3c2c1	1.1	-5	89	-0.51	35	1.1
CCCNC(=O)[C@H](C)NC(=O)c1ccc(Br)cc1	1.1	-8	106	x	-18	1
O=c1[nH]c(CSc2ccccn2)nc2ccccc12	0.5	46	135*	x	123	2.9
Cc1cc(C(=O)NC2=NCCS2)cs1	0.7	35	126	0.22	74	2.6
COc1ccc(CN=C2NN=C(c3ccc(Cl)cc3)CS2)cc1	0.9	6	144*	x	8	2.8
CCN(CC)c1ccc2cc(C(N)=O)c(=N)oc2c1	0.9	13	120	x	7	1.2
O=C(COC(=O)c1ccc(Br)o1)NCc1ccco1	x	x	106	x	9	x
CCOc1ccc(N2C(=O)CC(SCCN)C2=O)cc1 (stereo unspecified)	0.4	57*	118	1.1	68	2.2
CCCSc1nsc(NC(=O)CCC)n1	0.7	26	131*	x	194*	6.4*
CC(C)C/C=C1\CCc2c([nH]c3ccccc23)C1=O	1	3	143*	x	48	2.5
COc1cc(C(=O)NC(=S)Nc2nccs2)cc(OC)c1OC	1	4	98	x	-10	0.65
Cc1nn(-c2ccccc2)c(Cl)c1/C=N/NC(=O)OC(C)(C)C	0.9	10	139*	0.49	65	0.83
Cc1ccc(C(=O)OCC(=O)N2CCc3ccccc32)cc1	0.7	31	129*	-0.43	9	2.3
Clc1ccc2oc(-c3ccccc3)cc(=NCCCN3CCOCC3)c2c1	1	4	147*	x	70	1.8
Fc1cccc(C2NN=C(c3ccccc3)S2)c1 (stereo unspecified)	0.3	67*	163*	0.61	182*	9*
